Source: PMC10548513 (Chemical Science, 2023)
One block for each compound: values may come before it. Positions of bridges follow the written chain, without caps; N, C: chain ends. Non-standard residues stand in square brackets, D forms with d. Residues, ends and D or L forms follow the SMILES beside them. No end group written: not given here. R8 = C=CCCCCCC[C@@](C)(N)C(=O)O; S5 = C=CCCC[C@](C)(N)C(=O)O

Key:
HeLa cells [1] = assay: Peptide cytotoxicity, WST-8; type: cell-based; settings: 24 h; for Cytotoxicity at 10 µM: peptide 10 µM; for Cytotoxicity at 30 µM: peptide 30 µM
HeLa cells [2] = assay: Luciferase reporter assay, transfection of pDNA with peptide/pDNA complexes; type: cell-based; settings: N/P ratio 16, 24 h
Outline: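 Peptide/pDNA complexes were made with luciferase-encoding (rLuc) pDNA at an N/P charge ratio (peptide cationic residues to pDNA phosphate) of 8 or 16. They were added to HeLa cells for 24 h. Transfection was read as luminescence, given as RLU normalized to blank; n = 3, mean ± standard deviation.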

Huh-7-Luc cells = assay: RNAi assay by luciferase assay, peptide/siRNA complexes; type: cell-based, human; settings: peptide/Luc-siRNA complex, N/P ratio 16, 48 h, n = 5
Outline: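 Complexes of peptide with firefly GL3 luciferase siRNA, or scrambled-sequence control siRNA, were prepared at N/P 8 or 16. They were added to Huh-7 cells stably expressing luciferase and incubated for 48 h. Silencing was measured as loss of luminescence; n = 5, mean ± standard deviation.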

[3] = Relative hydrophobicity by UPLC retention time; type: physicochemical; settings: comparison among stapled peptides st4-1–6 and st7-1–6 (Table S1)

Compound: CC[C@H](C)[C@H](NC(=O)CN)C(=O)N[C@@H](CCCNC(=N)N)C(=O)N[C@@H](CCCNC(=N)N)C(=O)N[C@@H](Cc1ccccc1)C(=O)N[C@@H](CC(C)C)C(=O)N[C@@H](CCCNC(=N)N)C(=O)N[C@]1(C)CCCCCCC=CCCC[C@@](C)(C(=O)N[C@@H](Cc2ccccc2)C(=O)N[C@@H](CCCNC(=N)N)C(N)=O)NC(=O)[C@H](CCCNC(=N)N)NC(=O)[C@H](C(C)C)NC(=O)[C@H](Cc2ccccc2)NC(=O)[C@H](CCCNC(=N)N)NC(=O)[C@H](CCCNC(=N)N)NC(=O)[C@H](C)NC1=O [st7-5_R] (H-GIRRFLR[R8]ARRFVR[S5]FR-NH2; staple 8-15)
Cytotoxicity at 10 µM (HeLa cells [1]): did not show significant cytotoxicity | Transfection efficiency of pDNA relative to st7-5 (HeLa cells [2]): about 100 times | Reduction of the luminescence signal (gene silencing) with Luc-siRNA (Huh-7-Luc cells): ~70%

Compound: GIKKFLKSAKKFVKAFK-NH2 [Pep-1]
Cytotoxicity at 30 µM (HeLa cells [1]): did not exhibit cytotoxicity

Compound: GIGKFLHSAKKFGKAFVGEIMNS-NH2 [Magainin 2, reference compound]
Cytotoxicity at 30 µM (HeLa cells [1]): did not exhibit cytotoxicity

Relative hydrophobicity from UPLC retention times [3]: most hydrophobic
Compound: CC[C@H](C)[C@H](NC(=O)CN)C(=O)N[C@@H](CCCCN)C(=O)N[C@@H](CCCCN)C(=O)N[C@@H](Cc1ccccc1)C(=O)N[C@@H](CC(C)C)C(=O)N[C@@H](CCCCN)C(=O)N[C@]1(C)CCCCCCC=CCCC[C@@](C)(C(=O)N[C@@H](Cc2ccccc2)C(=O)N[C@@H](CCCCN)C(N)=O)NC(=O)[C@H](CCCCN)NC(=O)[C@H](C(C)C)NC(=O)[C@H](Cc2ccccc2)NC(=O)[C@H](CCCCN)NC(=O)[C@H](CCCCN)NC(=O)[C@H](C)NC1=O [st7-5] (H-GIKKFLK[R8]AKKFVK[S5]FK-NH2; staple 8-15)
Cytotoxicity at 10 µM (HeLa cells [1]): did not show significant cytotoxicity
